Data taken from ChEMBL document CHEMBL5096231, “Covalently Conjugated NOD2/TLR7 Agonists Are Potent and Versatile Immune Potentiators” (J Med Chem, 2022).
The source made the active and inactive calls. The rule behind the calls is not given here.

How the values were obtained:
CD4+ve Th [1] = assay: (§1) Induction of mouse ovalbumin specific CD4+ T cell activation assessed as increase in IL-17A expression at 1 uM preincubated for 18 hrs with mouse BDMC cells in presence of ovalbumin followed by washout and further coincubated with CD4+ T cells and measured after 72 hrs; assay type: functional, cell-based
Procedure, shortened: (§2)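 Supernatants taken after the 72 h coculture of washed BMDCs (18 h pretreatment with 1 μM compound, LPS 1 μg/mL or vehicle, plus OVA 50 μg/mL) with OT-II CD4+ or OT-I CD8+ T cells. Cytokines measured by mouse Th1/Th2/Th17 cytometric bead array. Duplicates of two independent experiments, mean ± SEM.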

[2] = Cytotoxicity against HEK-Blue hNOD2 cells assessed as reduction in metabolic activity at 10 uM incubated for 18 hrs by MTS assay; assay type: toxicity, cell-based; settings: human, hek-blue hnod2, 18 h
Procedure, shortened: (§3)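 Cells (HEK-Blue NOD2, RAW-Blue or freshly isolated human PBMCs) seeded in duplicate and exposed to 10 μM compound or 0.1% DMSO vehicle for 18 h at 37 °C, 5% CO2. Metabolic activity then measured by CellTiter 96 AQueous One (MTS) assay.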

[3] = Induction of activation of human CD56+ CD3- NK cells co-cultured with human PBMC cells assessed as increase in IFN-gamma expression at 1 uM incubated for 24 hrs by flow cytometry analysis (reference value: 0.04%); assay type: functional, Natural killer cell
[4] = Cytotoxicity against human PBMC cells assessed as reduction in metabolic activity at 10 uM incubated for 18 hrs by MTS assay; assay type: toxicity, cell-based; procedure, shortened: as §3
[5] = Induction of activation of human CD56+ CD3- NK cells co-cultured with human PBMC cells assessed as increase in CD69 expression at 1 uM incubated for 24 hrs by flow cytometry analysis (reference value: 2.7%); assay type: functional, Natural killer cell
CD8-positive T cell [6] = assay: (§4) Induction of mouse ovalbumin specific CD8-positive T cell activation assessed as increase in IL-17A expression at 1 uM preincubated for 18 hrs with mouse BDMC cells in presence of ovalbumin followed by washout and further coincubated with CD4+ T cells and measured after 72 hrs; assay type: functional, cell-based; procedure, shortened: as §2
K562 = assay: Cytotoxicity against human K562 cells cocultured with human PBMC cells assessed as inhibition of cell proliferation at 1 uM incubated with PBMC cells for 18 hrs followed by co-incubation with K562 cells for 4 hrs by SYTOX blue staining based flow cytometric analysis; assay type: functional
Procedure, shortened: (§5)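 Human PBMCs (Ficoll-isolated, healthy donors) pretreated 18 h in duplicate with compound (1 nM–1 μM) or 0.1% DMSO. CFSE-labelled K562 or MEC1 target cells then added, effector:target 40:1, 4 h at 37 °C. Sytox blue staining, flow cytometry; CFSE+Sytox+ cells counted as dead. Expressed relative to vehicle; three independent experiments, mean ± SEM.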

[7] = as §1, with “increase in CD25 expression at” for “increase in IL-17A expression at”, “72 hrs by flow cytometry analysis (reference value: 10.9%)” for “72 hrs”; assay type: functional, CD4+ve Th
Procedure, shortened: (§6)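 C57BL/6 BMDCs (GM-CSF 7 days, >90% CD11c+) pulsed 18 h with 1 μM compound, LPS 1 μg/mL or 0.1% DMSO plus OVA 50 μg/mL, washed. 1 × 10^4 BMDCs cocultured 72 h with 5 × 10^4 CFSE-labelled OT-II CD4+ or OT-I CD8+ T cells. Flow: live Thy1.2+ CD4+ or CD8+ cells scored as CD25+ CFSElow. Duplicates of two experiments.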

[8] = Induction of activation of human CD56+ CD3- NK cells co-cultured with human PBMC cells assessed as increase in CD107a expression at 1 uM incubated for 24 hrs by flow cytometry analysis (reference value: 1.5%); assay type: functional, Natural killer cell
[9] = Cytotoxicity against mouse RAW-Blue cells assessed as reduction in metabolic activity at 10 uM incubated for 18 hrs by MTS assay; assay type: toxicity, cell-based; procedure, shortened: as §3
RAW-Blue = assay: Activation of NF-kappaB transcriptional activity in mouse RAW-Blue cells expressing NOD2 and TLR7 at 1 uM incubated for 18 hrs by quanti-blue/SEAP-based spectrophotometry analysis; assay type: cell-based; settings: filed as activator
Procedure, shortened: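 RAW-Blue cells pretreated 1 h with NOD2 antagonist SG84 (5 μM), TLR7 antagonist M5049 (1 μM), both, or neither, then given compound or 0.1% DMSO vehicle; 18 h at 37 °C, 5% CO2 in growth medium without Normocin/Zeocin. Supernatant mixed with QUANTI-Blue for 2 h at 37 °C, SEAP read at 630 nm. Activity relative to vehicle; three independent experiments, mean ± SEM.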

CD8-positive T cell [10] = assay: Induction of mouse ovalbumin specific CD8-positive T cell activation assessed as increase in IL-6 expression at 1 uM preincubated for 18 hrs with mouse BDMC cells in presence of ovalbumin followed by washout and further coincubated with CD4+ T cells and measured after 72 hrs; assay type: functional, cell-based; procedure, shortened: as §2
CD4+ve Th [11] = assay: Induction of mouse ovalbumin specific CD4+ T cell activation assessed as increase in IFN-gamma expression at 1 uM preincubated for 18 hrs with mouse BDMC cells in presence of ovalbumin followed by washout and further coincubated with CD4+ T cells and measured after 72 hrs; assay type: functional, cell-based; procedure, shortened: as §2
CD4+ve Th [12] = assay: Induction of mouse ovalbumin specific CD4+ T cell activation assessed as increase in IL-6 expression at 1 uM preincubated for 18 hrs with mouse BDMC cells in presence of ovalbumin followed by washout and further coincubated with CD4+ T cells and measured after 72 hrs; assay type: functional, cell-based; procedure, shortened: as §2
CD4+ve Th [13] = assay: Induction of mouse ovalbumin specific CD4+ T cell activation assessed as increase in TNF expression at 1 uM preincubated for 18 hrs with mouse BDMC cells in presence of ovalbumin followed by washout and further coincubated with CD4+ T cells and measured after 72 hrs; assay type: functional, cell-based; procedure, shortened: as §2
CD8-positive T cell [14] = assay: Induction of mouse ovalbumin specific CD8-positive T cell activation assessed as increase in IFN-gamma expression at 1 uM preincubated for 18 hrs with mouse BDMC cells in presence of ovalbumin followed by washout and further coincubated […] and measured after 72 hrs; assay type: functional, cell-based; procedure, shortened: as §2
[15] = as §4, with “increase in CD25 expression at” for “increase in IL-17A expression at”, “72 hrs by flow cytometry analysis (reference value: 12.6%)” for “72 hrs”; assay type: functional; procedure, shortened: as §6
MEC1 = assay: Cytotoxicity against human MEC1 cells cocultured with human PBMC cells assessed as inhibition of cell proliferation at 1 uM incubated with PBMC cells for 18 hrs followed by co-incubation with MEC-1 cells for 4 hrs by SYTOX blue staining based flow cytometric analysis; assay type: functional; procedure, shortened: as §5
CD8-positive T cell [16] = assay: Induction of mouse ovalbumin specific CD8-positive T cell activation assessed as increase in TNF expression at 1 uM preincubated for 18 hrs with mouse BDMC cells in presence of ovalbumin followed by washout and further coincubated with CD4+ T cells and measured after 72 hrs; assay type: functional, cell-based; procedure, shortened: as §2
PBMC = assay: Immunostimulatory activity in human PBMC cells assessed as increase in IL-8 production at 1 uM incubated for 18 hrs by flow cytometry analysis; assay type: functional, cell-based
Procedure, shortened: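 PBMCs at 1 × 10^6 cells/mL treated with compound (1 μM), LPS (1 μg/mL) or 0.1% DMSO vehicle; cell-free supernatants collected after 18 h at 37 °C, 5% CO2. Cytokines quantified by human inflammatory cytokine bead array on flow cytometry with recombinant standard curves. Four independent experiments, mean ± SEM.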

SMILES | Activity (CD4+ve Th [1]) | Activity [2] | Activity [3] | Activity [4] | Activity [5] | Activity (CD8-positive T cell [6]) | Activity (K562) | Activity [7] | Activity [8] | Activity [9] | Activity (RAW-Blue) | Activity (CD8-positive T cell [10]) | Activity (CD4+ve Th [11]) | Activity (CD4+ve Th [12]) | Activity (CD4+ve Th [13]) | Activity (CD8-positive T cell [14]) | Activity [15] | Activity (MEC1) | Activity (CD8-positive T cell [16]) | Activity (PBMC)
CCCCOc1nc(N)c2nc(O)n(Cc3ccc(C(=O)NCCCCCC(=O)Oc4ccc(/C=C/C(=O)NCC(=O)N[C@H](C(=O)N[C@H](CCC(=O)OCC)C(=O)OCC)C(C)C)cc4OC)cc3)c2n1 | Active | Non-Toxic | 21% | Non-Toxic | 93% | Active | Active | 29.5% | 8.6% | Non-Toxic | Active | Active | Active | Active | Active | Active | 44.7% | Active | Active | –
CCOC(=O)CC[C@@H](NC(=O)[C@@H](NC(=O)CNC(=O)/C=C/c1ccc(O)c(OC)c1)C(C)C)C(=O)OCC | – | Non-Toxic | 1.4% | Non-Toxic | 14% | – | – | 12.6% | 1.1% | Non-Toxic | – | – | – | – | – | – | 13.1% | – | – | Active
